Assay results taken from ChEMBL document CHEMBL4513216, “Probing the Open Global Health Chemical Diversity Library for Multistage-Active Starting Points for Next-Generation Antimalarials” (ACS Infect Dis, 2020).

test: Toxicity liver stage against HepG2, at 10uM; assay type: cell-based; set-up: test concentration 10 uM, cell line HepG2-A16-CD81EGFP; settings: human, HepG2-A16-CD81EGFP cells; read-out: INHIBITION
Method in brief: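 Uninfected HepG2-A16-CD81EGFP cells, 3 × 10^3 per well, 1536-well, plated on prespotted compound at 10 μM final, parasite-free screening media added to match infected plates; puromycin 10 μM positive, DMSO 0.5% negative; run in parallel with 48 h PbLuc assay at 37 °C, 5% CO2; viability by CellTiter-Glo luminescence, normalized to controls.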

Compound	cytotoxicity at 10 µM
CN(C)C(=O)c1cccnc1SCc1ccccc1C#N	2.02%
COCC(O)CN1CCC(=O)N(Cc2ccccc2)Cc2ccccc21 (configuration not stated)	1.19%
COCCn1ccc2c(C(=O)NC(C)C)cccc21	3.46%
COCCn1/c(=N/C(=O)C(C)C)sc2cc(Cl)ccc21	-5.26%
O=S(=O)(NCCNc1ccc(-n2cccc2)nn1)c1cccs1	-12.3%
CC[C@H]1N(Cc2ccco2)CCC[C@]12CCC(=O)N2C	4.23%
CO[C@H]1CN(C(=O)c2ccc3c(c2)OCO3)[C@@H]2COC[C@H]12	-142%
Cc1oncc1C(=O)N1CCC2(CCN(Cc3cccc(F)c3)C2=O)C1 (configuration not stated)	-142%
COc1ccc(-c2cc(=O)n3c(n2)CCCCC3)cc1	-14.1%
CC(=O)N1CCC2(CC1)C(=O)N(CC1CC1)c1ccccc12	11.2%
Nc1no[n+]([O-])c1C(=O)NCc1ccccn1	-2.02%
COCCNCc1cc2ccc(C)c(C)c2[nH]c1=O	5.13%
CN(C)CC(=O)N1CCCC1c1ccccn1 (configuration not stated)	4.38%
CNc1cc(C2CN(Cc3cccnc3NC)CCO2)nc(C)n1 (configuration not stated)	2.93%
CCCn1nc(C)c(C(=O)N[C@@H]2CC[C@@H](N3CCCC3)[C@@H]2O)c1C	-4.79%
Cc1cc(C)n(CC(=O)N2CCC(c3cc4cccnc4[nH]3)CC2)n1	16.8%
FC(F)(F)c1cc(C2CCNCC2)nc(-c2ccsc2)n1	8.6%
CCCC(=O)N1CCC(c2cc3cccnc3c(O)n2)CC1	-3.63%
CC1(C2CCN(CC(N)=O)CC2)CN(Cc2ccccc2)C(=O)O1 (configuration not stated)	-23.4%
NC(=O)C1CCN(C(=O)CCn2c(C(F)(F)F)cc3cccnc32)CC1	-23.7%
CN(C)CCN(C)C(=O)c1ccccc1-n1cc(CN(C)C)cn1	-13.7%
O=C(c1cccnc1)N1CCC(c2nc(O)cc(-c3ccncc3)n2)C1 (configuration not stated)	-20.8%
O=C(Cn1ccnc1)N1C[C@@H]2CC[C@H](Oc3cccc(F)c3)[C@@H]2C1	-18%

Compound	cytotoxicity at 10 µM
CCn1cc(CN2CCc3nc(-c4ccccn4)nc(O)c3C2)cn1	-2.25%
Cc1nc(C)n(CC2CCCN2c2ccnc(-c3ccccc3)n2)n1 (configuration not stated)	9.69%
CC(C(=O)N(C)Cc1ccc(Br)o1)n1cccn1 (configuration not stated)	4.9%
CS(=O)(=O)NCc1ccc2c(c1)CCC2	-1.9%
CC(OCC1CC1)C(=O)NCCC(=O)Nc1ccccn1 (configuration not stated)	-5.72%
CC(=O)NCCNC(=O)NCC1Cc2ccccc2O1 (configuration not stated)	-1.83%
FC(F)(F)c1csc(N2CCN(Cc3ccccn3)CC2)n1	4.25%
CC(O)CN1CCN(Cc2coc(-c3ccccc3)n2)CC1 (configuration not stated)	-5.93%
Cc1cc(C(=O)NCCC(=O)N2CCCc3ccccc32)no1	2.29%
COc1cc(CNC(=O)c2cc(S(C)(=O)=O)ccc2C)ccn1	-1.65%
CN1CCN(C2CCN(Cc3ccc(Cl)cc3)CC2)C1=O	7.9%
Cc1nnc2n1CCN(C(=O)C(C)Oc1ccc(C#N)cc1)C2 (configuration not stated)	-0.643%
CC(C)C(C(=O)NC1CC1)n1cnc2cc(F)c(F)cc21 (configuration not stated)	15.3%
N#Cc1ncn(CCC(=O)Nc2ccc(F)c(F)c2)n1	-147%
CCCc1nc(C)c(C(=O)Nc2cccc(C)n2)s1	-40.8%
Cc1nc2ccc(C(=O)N3CCn4c(C)nnc4C3)cc2nc1C	-6.2%
Cc1ncncc1C(=O)N1CCCN(Cc2cnn(C(C)C)c2)CC1	0.814%
COc1ccc2c(c1)CCCN(C(C)C(=O)NC(N)=O)C2 (configuration not stated)	8.66%
CCc1n[nH]c(C2CN(CCCOc3cccc(C)c3)CCO2)n1 (configuration not stated)	-15%
CCc1noc(CC)c1CC(=O)N1CCN(C(=O)C2CCCC2)CC1	-4.78%
CC(C)OCCSCCn1nc2ccccn2c1=O	3.36%
CC(C)N(C)C(=O)CSCc1ccc(S(=O)(=O)N(C)C)o1	19.1%
Clc1cnc(NCc2ccccc2N2CCOCC2)nc1	-0.234%

Compound	cytotoxicity at 10 µM
Cn1ccnc1CNCCNc1ncc(Cl)cc1Cl	0.321%
Cc1cc(C(C)NC(=O)c2ccc(O)nc2)c(C)o1 (configuration not stated)	-1.85%
COc1cc(CNc2cnn(CCN3CCOCC3)c2)cc(OC)c1	-7.38%
CC1CCN(CC(O)CNc2ccccn2)CC1 (configuration not stated)	11.4%
Cc1nc(C)n(CC2CCCCN2CC(=O)Nc2nncs2)n1 (configuration not stated)	4.62%
CCc1noc(CNc2cc(F)ccc2OCC2CCCO2)n1 (configuration not stated)	-3.27%
CCOCC(O)CN1CCN(C(=O)c2ccnc(N(C)C)c2)CC1 (configuration not stated)	-3.47%
CN(Cc1ccc(F)cc1)C(=O)Cn1nc(-c2ccc(F)cc2)oc1=O	8.68%
O=C(CCNC(=O)c1ccccc1)Nc1ccncc1	-2.36%
CN(Cc1cnn(C)c1)C(=O)NC1CCC(O)CC1 (configuration not stated)	-14.7%
Cc1cc(NC(=O)N2CCN(c3nc(C)c(C)s3)CC2)no1	3.04%
O=C(NCC1CC2(CO1)CN(c1nncs1)C2)C1CCC1 (configuration not stated)	-103%
CN1CCN(S(=O)(=O)c2ccc(C(=O)N3CC[C@@H](O)C3)cc2)CC1=O	2.7%
Cc1ccccc1SC1CCN(C(=O)C2CNCC(=O)N2)CC1 (configuration not stated)	-3.81%
CC(C)(O)CCc1cccc(C(=O)N2CCC[C@H]2CN2CCCC2)c1	-1.13%
O=C(c1ccc(-n2cnnc2)cc1Cl)N1CCCC(O)(CO)CC1 (configuration not stated)	-3.59%
CN(Cc1ccsc1)C(=O)C1CCC(=O)N(Cc2ccccn2)C1 (configuration not stated)	0.0228%
Cc1noc(-c2ccc(N(C)Cc3nccs3)nc2)n1	9%
CNCC(=O)NC1CC(C)(C)Cc2nc(C(C)(C)C)ncc21 (configuration not stated)	10.2%
COc1nc2c(cc1C(=O)N1CCCC1c1ccccn1)CCC2 (configuration not stated)	-5.54%
O=C(CCN1CCOCC1)NC1CCCN(CC2CCCCC2)C1 (configuration not stated)	1.64%
COc1ccc(CC2(CO)CCN(c3cc(C#N)ccn3)CC2)cc1	8.86%
COc1cccc(OC)c1-c1c[nH]c(C)n1	-1.57%

Compound	cytotoxicity at 10 µM
CC(CO)NCc1csc2c1CCCC2 (configuration not stated)	-11.3%
Cc1nc(NCCSc2cnn[nH]2)c2c(C)noc2n1	-3.21%
O[C@@]1(CNCC2(Cn3cccn3)CC2)CCCN2CCCC[C@@H]21	4.13%
COc1cccc2c(=O)n(Cc3nc(C)cc(O)n3)cnc12	9.49%
CN(Cc1n[nH]c(=O)n1Cc1ccccc1F)S(C)(=O)=O	-4.98%
CC(C)CCC(=O)N1CCCC2(CCN(Cc3ccccc3C#N)C2)C1 (configuration not stated)	0.129%
CC1(c2ccccc2)CCC(=O)N(CCCN2CCOCC2)C1 (configuration not stated)	-18.1%
Cc1ccc2nc(C3CCCN3C(=O)c3cc(=O)[nH]c(=O)[nH]3)[nH]c2c1 (configuration not stated)	18.7%
c1ccc(CCCN2CCCC(Nc3cnc4ccccc4n3)C2)cc1 (configuration not stated)	1.34%
CCNC(=O)N1CCCC(C(=O)c2cccc(OC(C)C)c2)C1 (configuration not stated)	8.62%
COc1cccc(CC2CN(C3CCN(C(C)=O)CC3)CCO2)c1 (configuration not stated)	-12.4%
O=C(CCc1cc2n(n1)CCCN(C(=O)c1cccnc1)C2)NC1CC1	-7.38%
Cc1cccc2[nH]c(C3CCN(C(=O)c4ccnn4C)CC3)nc12	-21.6%
COc1ccc(-c2ccnc3c2C(=O)CCC3)cc1	6.09%
COc1c(C2CCCN2C(=O)c2cccc(C)n2)c(C)nn1C (configuration not stated)	-7.52%
Cc1nc(CN(C)C2CCCN(c3ccccc3)C2)no1 (configuration not stated)	-6.9%
CC(Cn1cccn1)NCc1nc(-c2ccsc2)no1 (configuration not stated)	-8.42%
COc1ccc(C2=CCN(C(=O)C3CCCN(C(C)=O)C3)CC2)cc1 (configuration not stated)	-13.4%
O=C(NCCc1ccccn1)Nc1cc(C(F)(F)F)c[nH]c1=O	-6.78%
CCc1nc(C2CCCN2C(=O)CCc2c(C)noc2Cl)no1 (configuration not stated)	-7.07%
O=C(CCc1cccs1)N1CCCC1c1noc(C2CC2)n1 (configuration not stated)	-4.87%
Cc1ccc(O)c(C(=O)N2CCOCC2c2c(C)n[nH]c2C)c1 (configuration not stated)	-10.8%
Cc1nc(C)n(C2CCCN(C(=O)c3cncnc3C)C2)n1 (configuration not stated)	-2.48%

Compound	cytotoxicity at 10 µM
CC(C)c1nnc2n1CCN(C(=O)Cc1csc(C(C)(C)C)n1)C2	-4.54%
CC(=O)NCCCC(=O)NC(C)c1nnc2n1CCC2 (configuration not stated)	-10.3%
CN(C)c1ccc(C(=O)NCc2csc(Br)c2)cn1	-4.97%
Cc1nc(CN2CCN(C(=O)c3sccc3C3CC3)CC2)oc1C	-15.2%
CCN1CCN(Cc2csc(C(C)C)n2)CC1	-5.78%
COc1ccccc1C(O)CNC(=O)NCc1cccnc1OC (configuration not stated)	-4.48%
CC1(C)CN(C(CNC2=NCCN2)c2ccc(Cl)cc2)CCO1 (configuration not stated)	8%
Fc1ccccc1CN(CCCn1ccnc1)CC1CCOC1 (configuration not stated)	8.68%
COc1ccc(C[C@H]2CNCC[C@H]2OC)cc1	1.76%
O=C(CN1CCN(CC(O)C2CC2)CC1)NCc1ccc(F)cc1 (configuration not stated)	-0.084%
Cc1cccc(CN2CCC3(CC2)NC(=O)C[C@H]3c2cnn(C)c2)n1	4.53%
O=C(C1CCC2(CCN(CC3CC3)CC2)O1)N1CCCC1 (configuration not stated)	1.58%
c1cnc(NC[C@@H]2CCC[C@@H]3CN(Cc4cc[nH]n4)C[C@@H]32)nc1	-13.1%
Cc1cccc(CN2C[C@@H]3CN(C(=O)c4cnoc4C)C[C@@H]3C2=O)n1	5.71%
O=C1[C@H]2CN(C3CCOCC3)C[C@H]2CN1Cc1cccc(F)c1	-117%
O=C(COC[C@H]1CC[C@H]2[C@H](CCN2c2ncccn2)O1)N1CCCC1	-7.41%
O=C1CC(c2ccncc2)C2(CCN(Cc3ccc(F)cc3)CC2)N1 (configuration not stated)	1.35%
CC(C)N1CCc2[nH]nc(C(=O)N3CCN(C)CC3)c2C1	-3.75%
O=C(Cc1cccs1)N1C[C@@H]2OCCN(CC3CCCO3)[C@@H]2C1 (some centres not stated)	-11%
CNC(=O)[C@H]1C[C@H]2CN(Cc3ccccc3)C[C@@H]1O2	8.84%
